In ChEMBL document CHEMBL1773023, “Potent and selective phosphopeptide mimetic prodrugs targeted to the Src homology 2 (SH2) domain of signal transducer and activator of transcription 3” (J Med Chem, 2011) one finds inhibition and Ki data, which are given here for 20 compounds.

Broadly, the Ki is a dissociation constant, usually derived from enzyme kinetics or from competition with a known ligand. Low readings indicate higher affinity, high ones lower affinity.

Calls of active or inactive are those of the source. No cut-off for these calls is given here.

T1 sequence (P40763 whole entry, the tested form may be a part): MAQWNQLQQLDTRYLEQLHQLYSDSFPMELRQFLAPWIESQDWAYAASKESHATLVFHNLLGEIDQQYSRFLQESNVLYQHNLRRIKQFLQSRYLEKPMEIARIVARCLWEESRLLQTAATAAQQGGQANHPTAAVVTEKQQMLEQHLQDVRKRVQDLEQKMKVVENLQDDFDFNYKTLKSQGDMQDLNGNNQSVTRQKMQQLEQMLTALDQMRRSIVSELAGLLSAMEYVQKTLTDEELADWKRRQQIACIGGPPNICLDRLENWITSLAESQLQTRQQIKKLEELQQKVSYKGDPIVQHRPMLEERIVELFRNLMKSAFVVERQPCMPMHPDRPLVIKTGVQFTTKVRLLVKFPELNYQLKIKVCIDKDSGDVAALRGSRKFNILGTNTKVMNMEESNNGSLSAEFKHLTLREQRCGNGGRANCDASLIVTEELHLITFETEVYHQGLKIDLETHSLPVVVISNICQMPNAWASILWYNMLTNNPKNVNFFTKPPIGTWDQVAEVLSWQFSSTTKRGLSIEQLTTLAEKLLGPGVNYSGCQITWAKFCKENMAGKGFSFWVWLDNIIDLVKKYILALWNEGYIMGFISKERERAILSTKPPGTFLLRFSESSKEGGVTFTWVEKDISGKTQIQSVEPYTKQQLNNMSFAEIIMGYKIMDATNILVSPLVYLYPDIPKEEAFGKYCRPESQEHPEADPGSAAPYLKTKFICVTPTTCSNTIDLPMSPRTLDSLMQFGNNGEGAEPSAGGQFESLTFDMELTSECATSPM

The first experiment addresses T1, Signal transducer and activator of transcription 3 (Homo sapiens, UniProt P40763). Put plainly: Inhibition of SH2 domain of Stat3 constitutive phosphorylation at Tyr705 in human MDA-MB-468 cells at 0.1 uM after 2 hrs by Western blotting. The format is cell-based. A digest of the protocol: (§1)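 MDA-MB-468 cells (4×10^5/well, DMEM 10% FCS, overnight) given prodrug from freshly made 10 mM DMSO stock for 2 h. Lysates in Hepes pH 7.4 Triton buffer with phosphatase/protease inhibitors; 12 μg protein on 8% SDS-PAGE, PVDF, probed for pStat3 Y705 by ECL, then stripped and reprobed for total Stat3.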
(In general: In western blotting, separated proteins are transferred to a membrane and probed.)
As for `C[C@H](CCC(N)=O)NC(=O)[C@@H]1Cc2cccc3c2N1C(=O)[C@@H](NC(=O)/C=C/c1ccc(C(F)(F)P(=O)(OCOC(=O)C(C)(C)C)OCOC(=O)C(C)(C)C)cc1)CC3`, the inhibition entry was “Active”.

The target of a further experiment is T1, Signal transducer and activator of transcription 3. Put plainly: Inhibition of SH2 domain of Stat3 constitutive phosphorylation at Tyr705 in human MDA-MB-468 cells after 2 hrs by Western blotting. Type of experiment: cell-based. In short, it runs like this:
as §1
Regarding `C/C(=C\C(=O)N[C@H]1CCc2cccc3c2N(C1=O)[C@H](C(=O)N[C@@H](CCC(N)=O)C(=O)NCc1ccccc1)C3)c1ccc(C(F)(F)P(=O)(OCOC(=O)C(C)(C)C)OCOC(=O)C(C)(C)C)cc1`, the inhibition result is “Dose-dependent effect”.

As to `CC(C)(C)C(=O)OCOP(=O)(OCOC(=O)C(C)(C)C)C(F)(F)c1ccc(/C=C/C(=O)N[C@H]2CCc3cccc4c3N(C2=O)[C@H](C(=O)N[C@@H](CCC(N)=O)C(=O)NCc2ccccc2)C4)cc1`, the inhibition entry was “Dose-dependent effect”.

For another experiment the target is unchanged. Put plainly: Inhibition of SH2 domain of Stat3 constitutive phosphorylation at Tyr705 in human MDA-MB-468 cells at 0.5 uM after 2 hrs by Western blotting. Type of experiment: cell-based. In short, it runs like this: as §1
As for `C[C@H](CCC(N)=O)NC(=O)[C@@H]1Cc2cccc3c2N1C(=O)[C@@H](NC(=O)/C=C/c1ccc(C(F)(F)P(=O)(OCOC(=O)C(C)(C)C)OCOC(=O)C(C)(C)C)cc1)CC3`, the inhibition entry is “Active”.

The target is the same in the next experiment. The experiment in a line: Binding affinity to SH2 domain of Stat3 by fluorescence polarization assay. In short, it runs like this: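 Recombinant Stat3, expressed and purified, tested against phosphopeptides and peptidomimetics in a fluorescence polarization competition assay. Affinity is reported as an inhibition constant (K_I).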
A general note: Fluorescence polarisation rises when a labelled molecule tumbles more slowly, as on binding a larger partner.
With `C/C(=C\C(=O)N[C@@H](CC(C)C)C(=O)N1CCC[C@H]1C(=O)N[C@H](C)CCC(N)=O)c1ccc(OP(=O)(O)O)cc1`, the Ki was 144 nM.

`C/C(=C\C(=O)N[C@H]1CCc2cccc3c2N(C1=O)[C@H](C(=O)N[C@@H](CCC(N)=O)C(=O)NCc1ccccc1)C3)c1ccc(OP(=O)(O)O)cc1` came in with an inhibition constant (Ki) of 57 nM.

The compound `CCCC[C@H](NC(=O)/C=C(\C)c1ccc(OP(=O)(O)O)cc1)C(=O)N1C[C@H]2C[C@H]2[C@H]1C(=O)N[C@H](C)CCC(N)=O` gave an inhibitory constant (Ki) of 66 nM.

In turn, `C/C(=C\C(=O)N[C@@H](CC(C)C)C(=O)N1C[C@H]2C[C@H]2[C@H]1C(=O)NCCNC(N)=O)c1ccc(OP(=O)(O)O)cc1` had a Ki of 39 nM.

In turn, `C/C(=C\C(=O)N[C@H]1CCc2cccc3c2N(C1=O)[C@H](C(=O)NCCNC(N)=O)C3)c1ccc(OP(=O)(O)O)cc1` showed a Ki of 386 nM.

Take `C/C(=C\C(=O)N[C@@H](CC(C)C)C(=O)N1CCC[C@H]1C(=O)N[C@@H](CCC(N)=O)C(=O)NCc1ccccc1)c1ccc(OP(=O)(O)O)cc1`: the inhibition constant (Ki) came out at 66 nM. This Ki lies about 5.8-fold lower than the previous one.

Take `C/C(=C\C(=O)N[C@@H](CC(C)C)C(=O)N1C[C@H]2C[C@H]2[C@H]1C(=O)NCCOC(N)=O)c1ccc(OP(=O)(O)O)cc1`: the inhibition constant (Ki) turned out to be 193 nM. This Ki is about 2.9-fold higher than that of the compound before.

In turn, `C/C(=C\C(=O)N[C@H]1CCc2cccc3c2N(C1=O)[C@H](C(=O)NCCOC(N)=O)C3)c1ccc(OP(=O)(O)O)cc1` registered a Ki of 188 nM.

The compound `C/C(=C\C(=O)N[C@@H](CC(C)C)C(=O)N1CCC[C@H]1C(=O)NCCNC(N)=O)c1ccc(OP(=O)(O)O)cc1` registered a Ki of 94 nM.

The compound `CCCC[C@H](NC(=O)/C=C/c1ccc(OP(=O)(O)O)cc1)C(=O)N1C[C@H]2C[C@H]2[C@H]1C(=O)N[C@@H](CCC(N)=O)C(=O)NCc1ccccc1` had a Ki of 48 nM.

In turn, `CCCC[C@H](NC(=O)/C=C(\C)c1ccc(OP(=O)(O)O)cc1)C(=O)N1C[C@H]2C[C@H]2[C@H]1C(=O)N[C@@H](CCC(N)=O)C(=O)NCc1ccccc1` came in with an inhibitory constant (Ki) of 33 nM.

With `CCCC[C@H](NC(=O)/C=C(\C)c1ccc(OP(=O)(O)O)cc1)C(=O)N1C[C@H]2C[C@H]2[C@H]1C(=O)NCCOC(N)=O`, the affinity corresponds to a Ki of 114 nM.

As for `C/C(=C\C(=O)N[C@@H](CC(C)C)C(=O)N1C[C@H]2C[C@H]2[C@H]1C(=O)N[C@H](C)CCC(N)=O)c1ccc(OP(=O)(O)O)cc1`, the Ki stood at 83 nM.

Consider `CCCC[C@H](NC(=O)/C=C(\C)c1ccc(OP(=O)(O)O)cc1)C(=O)N1C[C@H]2C[C@H]2[C@H]1C(=O)NCCNC(N)=O`, for which the Ki worked out at 46 nM.

Consider `C/C(=C\C(=O)N[C@@H](CC(C)C)C(=O)N1CCC[C@H]1C(=O)NCCOC(N)=O)c1ccc(OP(=O)(O)O)cc1`, for which the Ki was found to be 203 nM.

Regarding `C/C(=C\C(=O)N[C@H]1CCc2cccc3c2N(C1=O)[C@H](C(=O)N[C@H](C)CCC(N)=O)C3)c1ccc(OP(=O)(O)O)cc1`, the Ki is 105 nM. This Ki lies about 1.9-fold lower than the previous one.

As for `C/C(=C\C(=O)N[C@@H](CC(C)C)C(=O)N1C[C@H]2C[C@H]2[C@H]1C(=O)N[C@@H](CCC(N)=O)C(=O)NCc1ccccc1)c1ccc(OP(=O)(O)O)cc1`, the affinity corresponds to a Ki of 43 nM.
